RAM network inh – blocks the yeast RAM network; 1.8% of 190,000 active; inhibition, % at 50 µM; S. cerevisiae dse1pr::URA3 reporter, 5-FOA growth OD615, 2 d; analog-sensitive cbk1-as2 kinase mutant strain; AID 868;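 active = inhibition above a set limit, 3 SD over mean compound inhibition, cut at about 8.4% in these data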;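 note: 0% = DMSO-only wells with no growth and 100% = 10 µM 1-NA-PP1 full growth; inhibition rescues growth on 5-FOA so higher OD means more RAM inhibition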
NPY-Y1 antag – NPY-Y1 (human) receptor antagonism; P25929; HEK293-CNG Y1 cells, membrane potential fluorescence; NPY at EC95, then isoproterenol; inhibition, % at 3.6 µM; 1% of 200,000 active; AID 1040;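 active = inhibition above the campaign mean inhibition of all tested compounds plus 3 SD, cut at about 20% in these data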;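 note: 0% = DMSO wells given NPY plus isoproterenol and 100% = isoproterenol alone without NPY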
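Material: HEK293 cells with Y1 receptor plus CNG channel; times: compound incubation 1 h at room temperature, readout 45 min post-stimulation; signal: fluorescence, membrane potential probe; read-out basis: fluorescence ratio normalized to % inhibition between controls; benchmarks: full-block control isoproterenol-only wells, zero-block control NPY plus isoproterenol wells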
NPY1 pot ag – human NPY-Y1 potentiation or agonism, primary screen. P25929. 0.37% of 220,000 active. activation, % at 3.6 µM. NPY-Y1 expressing cells, potentiator/agonist activation; in the data active = activation above about 33%, passing the limit was not always enough;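 note: cells stimulated with NPY at EC10 then isoproterenol at EC100; 0% = low agonist plus stimulus and 100% = saturating agonist plus stimulus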
NPY-Y2 PAM-ag – human NPY-Y2 potentiation or agonism, primary screen; 0.45% of 220,000 active; cells expressing NPY-Y2, potentiator/agonist read-out; P49146; AID 1359; activation, % at 3.6 µM; in the data active = activation above about 27%;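 note: cells stimulated with NPY near EC25 plus isoproterenol at EC100; 0% = vehicle plus submaximal agonist and 100% = vehicle plus saturating agonist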
Target sequence (P49146 whole entry, looked up): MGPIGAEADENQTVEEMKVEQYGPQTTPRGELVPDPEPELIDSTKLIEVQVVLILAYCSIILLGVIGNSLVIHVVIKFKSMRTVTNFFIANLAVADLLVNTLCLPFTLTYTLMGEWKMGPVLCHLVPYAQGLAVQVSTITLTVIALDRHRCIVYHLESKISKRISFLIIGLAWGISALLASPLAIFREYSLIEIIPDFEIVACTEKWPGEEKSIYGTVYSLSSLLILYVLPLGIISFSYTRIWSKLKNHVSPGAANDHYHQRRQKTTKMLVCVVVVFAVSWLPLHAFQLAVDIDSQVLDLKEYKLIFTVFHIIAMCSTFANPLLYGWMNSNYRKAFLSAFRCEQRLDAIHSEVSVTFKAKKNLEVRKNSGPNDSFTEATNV
NPY Y2 blocker – antagonists of human neuropeptide Y receptor Y2 | P49146 | inhibition, % at 2.7 µM | NPY-Y2 expressing cells, antagonist mode | 0.99% of 140,000 active; in the data active = inhibition above about 17%;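 note: 0% = vehicle with agonist challenge and 100% = reference antagonist with challenge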
WT yeast gro inh – growth inhibition of WT yeast, mitochondrial fusion screen | mitochondrial fusion phenotypic screen, WT strain | AID 1362 | 2.1% of 190,000 active | inhibition, % at 10 µM; in the data active = inhibition above about 58%; tested in S. cerevisiae
* hit, by the source's call; nt = not tested or not shown. The list is not random: actives were taken first. Their share in the collection is about 4.9%.

SMILES | RAM network inh | NPY-Y1 antag | NPY1 pot ag | NPY-Y2 PAM-ag | NPY Y2 blocker | WT yeast gro inh
O=C(O)CNC(=S)N(Cc1ccccc1)Cc1cccs1 | 2 | 8 | -3 | 0 | nt | 0
CC1=C(C(=O)OCc2ccccc2)C(/C=C/c2ccccc2)NC(=S)N1 (configuration not stated) | 4 | 2 | -19 | -14 | 13 | 69*
N#CC1=C(N)NC(SCC(=O)c2ccc(Br)cc2)=C(C#N)C12CCCCC2 | 4 | -6 | 10 | 18 | -3 | 78*
CCCCCC(=O)Nc1cc(N(C)C)nc2ccccc12 | -1 | 16 | -10 | -12 | 6 | 64*
COc1cccc(NC(=O)Nc2cccs2)c1 | 1 | 1 | -14 | -8 | 4 | -3
CSc1nc(N(C)CCO)c2sc3nc(-c4ccco4)c4c(c3c2n1)CCC4 | 2 | 0 | 4 | 13 | -2 | -1
COc1ccccc1-n1cnnc1SCC(=O)Nc1cc(C(C)(C)C)nn1-c1ccccc1 | 0 | -6 | 25 | 14 | -1 | 78*
Cc1cc(C)c(NC(=O)COc2nncc3ccccc23)c(C)c1 | 5 | 1 | -9 | 1 | 2 | -7
C=CCN1C(=O)C(CC(=O)Nc2ccc(OCC)cc2)N(Cc2ccccn2)C1=S (configuration not stated) | 0 | 1 | 15 | 10 | nt | -14
CC(C)OC(=O)c1c(NC(=O)CCn2nnc3ccccc32)sc2c1CCCC2 | 9.5* | 7 | 3 | -4 | 5 | -16
O=C(Nc1cccc([N+](=O)[O-])c1)c1ccccc1 | nt | nt | 5 | -6 | nt | nt
COC(=O)c1nn(-c2ccccc2)c2nnc(Cc3ccc(C)cc3)c(=O)n12 | 4 | 3 | 0 | -2 | 1 | -8
CC(C)CC(=O)OCC(=O)Nc1ccccc1Sc1ccccc1 | 1 | 1 | 7 | 13 | 0 | -2
Cc1ccc2c(c1)C(=O)CC(O)(C(F)F)O2 (configuration not stated) | nt | nt | -13 | -3 | nt | nt
Cc1nn(-c2ccccc2)c(C)c1/C=C/C(=O)OC(C)C(=O)Nc1ncc(Cl)cc1Cl (configuration not stated) | 1 | 2 | -3 | 8 | 5 | 8
Cc1cccc(C(=O)Nc2cc(OCc3cccc(F)c3)c(Cl)cc2Cl)c1 | 9.4* | -1 | -8 | -9 | 0 | 17
CN(C)c1ccc(/C=N\NC(=S)SCN2C(=O)C3CCC(C)(C2=O)C3(C)C)cc1 (configuration not stated) | 2 | -4 | 4 | 6 | -2 | 27
CN1CCC(=NNC(=O)C(=O)Nc2cccc(Br)c2)CC1 | 1 | -1 | 10 | 8 | nt | 3
CN1C(=O)/C(=C2\SC(=S)N(CCCCCC(=O)O)C2=O)c2ccccc21 | nt | nt | 1 | -1 | nt | nt
CC(C)(C)NCC(O)COCc1ccc(Cl)cc1 (configuration not stated) | 0 | -5 | 73* | 68* | 0 | 2
CCOC(=O)c1c(NS(=O)(=O)c2ccc(Br)cc2)sc2c1CCC2 | 9.8* | -1 | -3 | 5 | -1 | 65*
CCCCOC(=O)c1ccc(NC(=O)c2cc(Cl)c(Cl)cc2C(=O)O)cc1 | 5 | 6 | 7 | 1 | nt | -2
CN(Cc1ccccc1)C(=O)CCSc1nc(-c2ccc3c(c2)OCO3)cc(C(F)(F)F)n1 | 9.9* | 12 | -1 | -13 | 4 | -2
Cc1cc(Nc2ccccc2)c2c([N+](=O)[O-])cc(C)c(C)c2n1 | -1 | 1 | -23 | -14 | 4 | 76*
O=C(N/C(=C/c1cccc(Br)c1)c1nc(=S)[nH][nH]1)c1ccccc1 | 1 | -13 | 51* | 25* | -3 | -5
SMILES | RAM network inh | NPY-Y1 antag | NPY1 pot ag | NPY-Y2 PAM-ag | NPY Y2 blocker | WT yeast gro inh
O=C1NC(=S)S/C1=C\c1ccc(SCc2ccccc2)o1 | 10* | -7 | -3 | 14 | 4 | 83*
O=C(N/C(=C/c1cccnc1)C(=O)N1CCOCC1)c1ccco1 | 0 | 2 | 8 | 9 | 1 | -7
S=C(NCCCc1ccccc1)Nc1ccccc1Cl | 0 | 0 | 20 | 12 | -1 | 68*
Cc1ccc(S(=O)(=O)N2CCCC2)cc1[N+](=O)[O-] | 1 | 0 | 15 | 7 | 1 | -9
O=C(Cn1c2ccc(F)cc2c2nc3n(c(=O)c21)CCS3)Nc1ccccc1C(F)(F)F | 1 | 1 | -1 | -6 | nt | 2
Cc1ccc(OCC(=O)N2CCCCC2)c(Br)c1 | 1 | -1 | -2 | -12 | 6 | -2
CC(C)c1nn2c(N)c(/C=C3\C=Nc4ccccc43)c(=O)nc2s1 | nt | nt | 9 | 11 | nt | nt
c1ccc(Nc2cccc(Nc3ccccc3)c2)cc1 | 3 | -9 | 17 | 24 | -2 | 71*
CCCSC(=O)N(CC)CC(=O)Nc1c(CC)cccc1CC | 1 | 18 | -23 | -24 | 20* | -8
COc1cc2c(C(=O)N3CCOCC3)c(CSc3ccccc3)n(C)c2cc1Br | 5 | 10 | 1 | -7 | nt | 60*
O=C(c1ccccc1Cl)N1N=C(c2ccc(Br)cc2)CC1c1nc2ccccc2[nH]1 (configuration not stated) | 2 | 6 | 10 | -2 | 3 | 73*
Cc1[nH]n(-c2ncc(-c3ccccc3)s2)c(=O)c1C(c1ccc(Br)cc1)C(C#N)C#N (configuration not stated) | 11* | 1 | 3 | 20 | 0 | -4
Cc1ccc(S(=O)(=O)N(C)C)cc1NC(=O)Nc1c(-c2ccccc2)noc1C | nt | nt | -2 | -5 | nt | nt
O=C(CSc1nc(O)cc(=O)[nH]1)N1CCCc2ccccc21 | 1 | 3 | -6 | 0 | 1 | -28
CCCCN(CC)S(=O)(=O)c1ccc(C(=O)N(CCCN(C)C)c2nc3cc(C)cc(C)c3s2)cc1 | -1 | 18 | -21 | -5 | nt | 96*
CCCC(=O)NC(=S)Nc1cccc(Cl)c1N1CCCCC1 | 8.7* | 2 | -23 | -10 | 2 | 60*
CCCCSc1nnc(-c2ccccc2)c2ccccc12 | -1 | 4 | -3 | 2 | 8 | 82*
COc1cccc(CC(NC(C)=O)C(=O)NC2CCN(c3c(Cc4ccccc4)c(C)nc4ncnn34)CC2)c1OC (configuration not stated) | 0 | 4 | -4 | 13 | 4 | -16
CCC(C)(C)n1nnnc1C(C(C)C)N(Cc1ccco1)Cc1cc2cc3c(cc2[nH]c1=O)OCO3 (configuration not stated) | 5 | -3 | 23 | 4 | 1 | 27
Cc1cc(Br)ccc1NC(=O)CN1C(=O)C2C3CC(c4ccccc4)C(C3)C2C1=O (configuration not stated) | 2 | -22 | 67* | 53* | -6 | 78*
CS(=O)(=O)Nc1ccc(C(=O)N2CCN(c3ccccc3)CC2)cc1 | 1 | -1 | 14 | -1 | 0 | 3
S=c1[nH]nc(-c2cc3ccccc3o2)n1Cc1ccccc1 | 2 | 4 | -23 | -9 | 4 | 65*
CCC(=O)N(CCC(c1ccco1)c1ccccc1OC)Cc1cccs1 (configuration not stated) | 3 | 25* | -3 | 1 | 22* | 12

Assay outcomes (PubChem BioAssay)
